# From PubChem BioAssay
# Only some compounds are listed: those with a hit (about 4.1% of all), similar ones and a draw of the others.
# KCNQ1 pot: potentiates or activates the human KCNQ1 potassium channel; P51787; CHO-K1 KCNQ1, thallium flux FluxOR fluorescence; active compounds read high; B-score at 10 µM; actives 0.35% (n = 310,000); AID 2648;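 active = fluorescence ratio B-score, a plate-corrected score, at least three library SD, with initial intensity B-score within 5 SD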
#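 Doses: Single concentration per compound, DMSO matched to controls | Test system: KCNQ1-transfected CHO-K1 cells | Timing: 90 min dye loading and 20 min compound exposure, both at room temperature | Measured by: Kinetic FluxOR thallium fluorescence, 10-s 1-Hz baseline, 110-s post-stimulus read | Medium: Assay buffer with matched DMSO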
# KCNQ1 block: blocks the human KCNQ1 potassium channel; actives 1.3% (n = 310,000); AID 2642; P51787; CHO-K1 KCNQ1, FluxOR thallium flux fluorescence; active compounds read high; B-score at 10 µM;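 active = compounds whose thallium flux B-score, printed positive for inhibition, exceeds three library SD while starting fluorescence stays within three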;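 note: channel opened by potassium depolarization with thallium stimulus after 20 min compound exposure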
# KCNK9 inh: blocks the human KCNK9 two-pore domain potassium channel | Q9NPC2 | actives 1.2% (n = 310,000) | B-score at 10 µM | HEK293 KCNK9, FluxOR thallium flux fluorescence; active compounds read low;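 active = ratio B-score over 3 SD below the library mean, with starting fluorescence within 5 SD of its mean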;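 note: negative B-score means less thallium flux so channel inhibition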
# Target sequence (Q9NPC2 whole entry, looked up, the tested form may be a part): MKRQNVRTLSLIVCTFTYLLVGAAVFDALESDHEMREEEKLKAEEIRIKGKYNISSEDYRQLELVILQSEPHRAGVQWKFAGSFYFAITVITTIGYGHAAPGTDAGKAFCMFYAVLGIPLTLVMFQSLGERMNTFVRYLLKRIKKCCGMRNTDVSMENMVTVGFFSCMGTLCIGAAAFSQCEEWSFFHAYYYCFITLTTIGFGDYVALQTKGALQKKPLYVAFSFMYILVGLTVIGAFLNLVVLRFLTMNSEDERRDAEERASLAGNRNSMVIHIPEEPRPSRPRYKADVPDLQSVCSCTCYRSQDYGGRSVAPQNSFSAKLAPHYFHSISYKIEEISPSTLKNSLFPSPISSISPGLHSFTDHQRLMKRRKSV
# hERG protect: hERG (human) protection from proarrhythmic block; CHO-hERG, FluxOR thallium flux, dofetilide IC70 present; activation (rescue from dofetilide block), less the hit threshold, % at 10 µM; actives 0.51% (n = 310,000); AID 1511;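 active = activation above the mean of controls blocked by dofetilide plus 5 SD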;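 note: thallium influx through hERG after potassium depolarization seen as dye fluorescence rise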
# KCC2 mod: KCC2 (human) Cl- transport modulation. actives 2.2% (n = 190,000). B-score of Tl+ flux slope (higher = more flux/activation; lower = inhibition) at 10 µM. KCC2 cells, thallium flux FluoZin-2 fluorescence. AID 1456;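 active = thallium flux slope and its plate-corrected score both differing from the plate sample mean at a set confidence after two filtering rounds, in either direction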;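 note: slope of fluorescence scaled to starting intensity during 10 to 20 s after thallium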
# KCNK3 block: human KCNK3 channel inhibition, primary screen; O14649; CHO-KCNK3 thallium flux, FluxOR fluorescence; active compounds read low; B-score at 10 µM; actives 0.84% (n = 340,000); AID 602410;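 active = B-score under library mean minus 4 SD, starting fluorescence ratio at most library mean plus 5 SD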;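 note: more negative B-score means stronger inhibition of thallium flux through KCNK3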
# KCNK3 inh conf: human KCNK3 channel inhibition, confirmation assay | CHO-KCNK3 thallium flux, FluxOR fluorescence; 0% buffer, 100% carvedilol maximal block | shares compounds with KCNK3 block | ratio percent of control, % at 10 µM | actives 99% (n = 2,400);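 active = ratio percent of control, averaged over triplicates, above buffer control mean plus 5 SD, cut at about 64% in these data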;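 note: ratio is the fluorescence rise from min to max over baseline after thallium stimulus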
# KCNK3 uninduced: KCNK3 inhibitor counter-screen hit in non-induced cells. actives 40% (n = 2,400). thallium flux ratio (lower = more inhibition) at 10 µM. AID 651747. non-induced KCNK3 parental cells, FluxOR thallium flux; active compounds read low. shares compounds with KCNK3 block;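 active = thallium flux ratio, averaged over three wells, more than 5 SD below the buffer control mean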;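 note: host cells are CHO cells without KCNK3 induction; ratio is peak minus trough fluorescence over baseline then normalized to buffer controls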
# * hit, by the source's call; i = inactive; · = no result given.
SMILES,KCNQ1 pot,KCNQ1 block,KCNK9 inh,hERG protect,KCC2 mod,KCNK3 block,KCNK3 inh conf,KCNK3 uninduced
COc1ccc(OC)c(NC(=O)CN2C(=O)COc3ccc(S(=O)(=O)N4CCCC4)cc32)c1,i,i,i,-6,·,-10*,96*,i
CC(NS(=O)(=O)c1cccc(Cl)c1)C(=O)Nc1ccc(-c2nc3ccccc3s2)cc1 (centres undefined),i,i,i,-5,0.63,i,·,·
CSc1ccccc1NC(=O)c1cc(-c2cccnc2)nc2ccc(Br)cc12,i,i,i,-9,1.9,-13*,109*,0.15*
CCc1ccc(NC(=O)NC2CCCCCCC2)cc1,i,i,i,-7,·,-9.4*,125*,0.12*
Cc1cc(=O)oc2cc(NC(=O)c3ccccc3OC(F)F)ccc12,i,i,i,-6,·,-11*,105*,i
COc1ccc(-c2csc3nc(-c4cccnc4)nc(Cl)c23)cc1OC,i,i,i,-15,0.71,-8.7*,101*,0.15*
O=c1c2ccccc2n2c(-c3cccc(Cl)c3)nnc2n1Cc1ccccc1,i,i,i,-4,-0.38,i,·,·
Nc1ncnc2c1c(-c1ccc(Oc3ccccc3)cc1)cn2C1CCCC1,·,·,·,·,·,-12*,115*,i
CCCCSc1nc2c(c(C(F)(F)F)c1C#N)CCC2,i,i,i,-11,·,-9.1*,119*,0.15*
Cc1cccc(CSC2=NCCN2S(=O)(=O)c2ccc(F)cc2)c1,i,i,i,-9,·,-8.9*,105*,i
Cc1cccc(-c2noc(CN(C(=O)c3c(-c4ccccc4Cl)noc3C)C(C)C)n2)c1,·,·,·,·,-0.028,-12*,113*,i
CC12CC3CC(C)(C1)CC(C(=O)N1CCCC1)(C3)C2,i,i,i,-7,·,i,·,·
CCOc1ccccc1N(C)S(=O)(=O)c1ccc2c(c1)N(C(C)=O)CCO2,i,i,i,-9,·,i,·,·
O=C1COc2ccc(C(=O)COC(=O)CNC(=O)c3ccco3)cc2N1,i,i,i,-10,0.52,i,·,·
NC(=O)CSc1nc2cc(Cl)ccc2c(=O)n1C1CCCCC1,i,i,i,-3,·,-10*,95*,i
CC1Sc2ccc(S(=O)(=O)N(C)Cc3ccccc3)cc2NC1=O (centres undefined),i,i,i,-5,·,-10*,93*,i
O=C(c1cc(Cl)ccc1O)N1CCN(S(=O)(=O)Cc2ccccc2)CC1,·,·,·,·,·,i,·,·
Cc1cc(C)c(-c2cc(NC(=O)COC(=O)c3ccc(CO)cc3)n(-c3ccccc3)n2)cc1C,i,i,i,-10,0.52,i,·,·
CCOP(=O)(OCC)c1nc(-c2cccc3ccccc23)oc1NCc1ccc(OC)cc1,i,i,i,-23,0.0032,-11*,107*,0.16*
NC(N)=N/N=C/c1ccc(OCc2ccc(Cl)cc2)cc1,i,7*,i,-30,·,-10*,70*,i
CNC(=O)CSc1nnc(-c2ccccn2)n1Cc1ccco1,i,i,i,-8,0.74,i,·,·
O=C(CN1CCCN(S(=O)(=O)c2ccc(F)cc2)CC1)Nc1cccc(F)c1,i,i,-6.7*,-7,·,-12*,92*,i
COc1cc(CNC(=O)c2cc(C(=O)NCc3cc(OC)cc(OC)c3)n(C)n2)cc(OC)c1,·,·,·,·,·,i,·,·
CCOC(=O)c1ccccc1NC(=O)c1c(O)c2ccccc2n(CC)c1=O,i,i,i,-4,-0.25,-9.5*,112*,i
Cc1ccc(Br)cc1S(=O)(=O)N1CCN(c2ccccc2)CC1,i,i,i,-10,-0.35,-11*,102*,0.15*
SMILES,KCNQ1 pot,KCNQ1 block,KCNK9 inh,hERG protect,KCC2 mod,KCNK3 block,KCNK3 inh conf,KCNK3 uninduced
O=C(NC1CCCCC1)c1cc([N+](=O)[O-])ccc1N1CCCCC1,i,i,i,-13,·,i,·,·
Cc1cc(O)c(C(C)C)cc1NC(=O)c1cccc(Cl)c1,i,i,i,-17,0.96,-9*,109*,i
CNc1oc(-c2cccs2)nc1S(=O)(=O)c1ccccc1,i,i,i,-8,-2,i,·,·
CCC(C)(C)n1nnnc1C(c1ccncc1)N1CCN(c2cccc(OC)c2)CC1 (centres undefined),i,i,i,-5,·,i,·,·
COc1ccccc1C(=O)C1CCCN(C(=O)CCc2ccccn2)C1 (centres undefined),i,i,i,-4,-0.09,i,·,·
COc1cccc(NC(=O)Nc2ccncc2)c1,i,i,i,-4,-0.22,i,·,·
CC(NC(=O)NC1CCCCC1)C(c1cccs1)N1CCN(Cc2ccccc2)CC1 (centres undefined),i,i,i,-10,·,i,·,·
CCCCn1nnc(NC(=S)NC(=O)c2ccc(OCC)c([N+](=O)[O-])c2)n1,i,i,i,-6,·,i,·,·
O=C(CSc1nc2ccccc2c(=O)n1Cc1ccco1)c1ccc(F)cc1,i,i,i,-10,0.38,-9.6*,112*,i
Cc1cccc(NS(=O)(=O)c2ccc(C)c(C(=O)NCc3ccccn3)c2)c1,·,·,·,·,·,i,·,·
Cc1ccc(S(=O)(=O)N2CCN(C(=O)COC(=O)c3ccc(Br)o3)CC2)c(C)c1,i,i,i,-13,·,i,·,·
O=c1c(Cl)c(O)ccn1C1OC(CO)C(O)C1O (centres undefined),·,·,·,·,·,i,·,·
COc1ccccc1CN(C)CC(=O)Nc1ccccc1-c1ccccc1,i,i,i,-22,-0.12,-8.8*,116*,0.14*
CCCCNc1oc(-c2cccs2)nc1S(=O)(=O)c1ccccc1,i,i,i,-10,-0.011,-9.5*,127*,0.13*
CCOc1ccc(/C=C/C(O)=C2/C(=O)NC3(C)CC2c2ccccc2O3)cc1OC (centres undefined),i,i,i,-2,1,i,·,·
Clc1cccc(-c2nc(NCCCN3CCOCC3)c3ccccc3n2)c1,i,i,i,-23,-0.019,-9.4*,91*,0.15*
